This is an account of results in ChEMBL document CHEMBL4513216, “Probing the Open Global Health Chemical Diversity Library for Multistage-Active Starting Points for Next-Generation Antimalarials” (ACS Infect Dis, 2020).

The data set can be described thus: Toxicity liver stage against HepG2, at 10uM. Details: test concentration 10 uM, cell line HepG2-A16-CD81EGFP. Type of data set: cell-based. Particulars: human, HepG2-A16-CD81EGFP cells; read-out: INHIBITION
An outline of the steps:
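Uninfected HepG2-A16-CD81EGFP cells, 3 × 10^3 per well, 1536-well, plated on prespotted compound at 10 μM final, parasite-free screening media added to match infected plates; puromycin 10 μM positive, DMSO 0.5% negative; run in parallel with 48 h PbLuc assay at 37 °C, 5% CO2; viability by CellTiter-Glo luminescence, normalized to controls.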
With `CC(C)(C)CN[C@@H]1CO[C@H](CNC(=O)Nc2ccccc2)[C@H]1O`, the cytotoxicity at 10 µM was found to be 6.98%.
For the compound `O=C(NC[C@H]1C[C@@H]2CCN1C[C@@H]2CN1CCOCC1)Nc1ccsc1`, the cytotoxicity at 10 µM amounted to 1.03%.
With `COCCNC(=O)c1ccc2c(=O)n3c(nc2c1)CCCCC3`, the cytotoxicity at 10 µM came to 5.53%.
For `CCOC(=O)CNC(=O)NCc1cccn1Cc1ccccc1` the value was 9.71%; for `CN(C)C(=O)CN1CCC2(CC1)CC(=O)c1ccc3ccccc3c1O2`, 6.17%; for `COC(=O)CN1Cc2cc3c(cc2NCCC1=O)OCO3`, -8.1%.
For `CC(C)COC(=O)N1CC(=O)N(CCc2ccccc2)CC(O)C1` (stereo unspecified) the value was -16.6%.
The same measure for `Cc1cnc2n(c1=O)C(CC(=O)NCc1cccnc1)CS2` (stereo unspecified): 4.22%.
For the compound `COc1ccc(CC(C)(O)CNC(=O)Cc2cccs2)cc1` (stereo unspecified), the cytotoxicity at 10 µM was found to be 14.7%.
For `O=S(=O)(NCC1(O)CCOCC1)c1c(F)cccc1F` the value was -4.97%; for `O=C(Cn1ccc2ccccc21)N1CCC(Oc2cnccn2)CC1`, 4.61%; for `COc1ccccc1CN1CCC2(CCC(C(=O)N(C)C)O2)CC1` (stereo unspecified), 0.493%.
For `N#Cc1ccc(C(=O)N2CCC3(CC2)CC3)cc1`, the cytotoxicity at 10 µM came out at 3.56%.
The same measure for `CCc1ccc2c(C3CN(S(C)(=O)=O)C3)ncn2c1`: 10.6%; for `Cc1ncoc1C(=O)N1C[C@@H]2CN(CC3CC3)CCO[C@@H]2C1`: 9.23%; for `Cc1ncsc1CN1C[C@@H]2CN(Cc3cccnc3)CCO[C@@H]2C1`: 5.05%.
For `O=C(NC1CCCCC1)N1C[C@@H]2OCCN(C(=O)c3ccco3)[C@@H]2C1`, the cytotoxicity at 10 µM is -152%.
The same measure for `COCC(=O)N1CC2(CCN(c3ccccc3)C2)C1`: 10.1%.
The same measure for `CC(C)NC(=O)[C@H]1C[C@@H]2[C@@H](C1)OCCN2Cc1ccncc1`: 6.62%; for `CN(C)CCCNC(=O)c1ccccc1NC(=O)c1ccccc1Cl`: -0.986%; for `CC(C)C[C@H](NC(=O)Cc1csc(-c2cccc(Cl)c2)n1)C(=O)O`: 3.51%.
Consider `COc1ccc(C2=C(C)C(N3CCc4ccccc43)=NS2(=O)=O)cc1`, for which the cytotoxicity at 10 µM is -4.66%.
The same measure for `N#Cc1ccc(OC2CCN(C(=O)c3ccc4c(c3)OCO4)CC2)nc1`: -14.7%; for `O=C1CC(c2ccsc2)c2sc(C(=O)O)c(-c3ccccc3)c2N1` (stereo unspecified): 15.2%; for `CC(C)Oc1ncnc2c1CCN(Cc1cccs1)CC2`: -0.935%.
The same measure for `CCn1cc(S(=O)(=O)N2CCN(S(=O)(=O)c3ccc(Br)s3)CC2)cn1`: 6.24%; for `CCc1noc(C2CCCCN2C(=O)c2sccc2C)n1` (stereo unspecified): 10.3%; for `Fc1cccc(Cc2cncc(C3CCCN3C3CCOCC3)n2)c1` (stereo unspecified): -0.685%.
In the case of `CCCn1nc(C)c(C(=O)N(C)[C@@H]2CC[C@@H](OC)[C@@H]2O)c1C`, the cytotoxicity at 10 µM stood at 4.36%.
For the compound `CN1CCC(c2cc(CCO)ncn2)C1` (stereo unspecified), the cytotoxicity at 10 µM worked out at 4.87%.
For `CC(=O)N1CCN(c2ccc(Cl)nn2)C(=O)C1` the value was 6.69%.
For `O=C(c1ccc(Cl)cc1)N1CCC(N2CCCNC2=O)CC1` the value was 8.55%; for `CCc1ccc2c(c1)C(CCNC(=O)CSC(F)(F)F)C(=O)N2` (stereo unspecified), -45.5%.
In the case of `CC(C)C(=O)Nc1cccc(OCC(=O)NCc2ccccc2F)c1`, the cytotoxicity at 10 µM was -6.19%.
On to `CC(C)CN(CC(O)c1ccccc1)C(=O)NC(C)C` (stereo unspecified), for which the cytotoxicity at 10 µM was -3.96%.
For `Cc1cc(C(=O)N(CC(=O)O)CC(C)C)ccc1F` the value was -6.07%.
Consider `COC(C)c1noc(CN(C)c2ncccn2)n1` (stereo unspecified), for which the cytotoxicity at 10 µM was 7.33%.
For `CCC1CN(C)c2ccccc2CN1CCn1cncn1` (stereo unspecified), the cytotoxicity at 10 µM came to 9.4%.
For `Cc1csc(N(C)C(=O)C2CC(=O)N(c3ccccc3Cl)C2)n1` (stereo unspecified) the value was 11.8%; for `Cc1cc(C[S+]([O-])Cc2ccccc2F)no1` (stereo unspecified), -3.71%.
For `Cc1nnc(CN(C)CC(=O)N2CCCN(C3CCCC3)CC2)n1C`, the cytotoxicity at 10 µM is 7.1%.
For `COCCN(C(=O)c1nc(-c2ccco2)sc1C)C1CC1`, the cytotoxicity at 10 µM was -8.96%.
As for `Cc1ccccc1CC(=O)NS(=O)(=O)c1cccc2cnccc12`, the cytotoxicity at 10 µM was -0.601%.
For `COc1ccc(N(C)C(=O)c2cccc(S(C)(=O)=O)c2)cn1` the value was 7.36%; for `CC(=O)N(Cc1ncc(C)o1)C1CCN(CCn2cccn2)C1` (stereo unspecified), 6.49%; for `COc1ccc(CCNC2CCCN(c3ccc(C)nn3)C2)cc1` (stereo unspecified), -3.65%.
The same measure for `COCCCN(C)C(=O)c1cccc(Nc2cnccn2)c1`: -8.43%; for `CC(=O)N1CCN(c2ccnc3c(F)cc(Br)cc23)CC1`: 13.6%; for `CCNC(=O)N(C)CCCc1n[nH]c(N)c1C#N`: 10.3%.
With `CC(C)(C)CN(CCC#N)Cn1cc(Cl)cn1`, the cytotoxicity at 10 µM stood at 6.29%.
The same measure for `CC1(C)CN(CC(F)(F)F)CCN1CC(=O)N1CCCCC1`: 13.2%.
The same measure for `Fc1ccc(C2CN(c3ncnc4[nH]ncc34)CCO2)cc1` (stereo unspecified): 27.1%; for `CN(CC(=O)NCc1ccco1)Cc1nc2c(s1)CCCC2`: 13.6%.
For `Cc1sc(Br)cc1S(=O)(=O)NCc1ccccn1` the value was -3.85%.
Take `CCc1ncc(C(=O)NC(C)(C)C(=O)OC)s1`: the cytotoxicity at 10 µM was determined as 5.01%.
The same measure for `CC(=O)N1CCN(C(=O)CNc2c(C)cccc2OC(F)F)CC1`: 3.24%.
Consider `Cc1cnn(CCNCc2c(C)nn(-c3ccccc3)c2C)c1`, for which the cytotoxicity at 10 µM is -14.1%.
For `Cc1nc(CSCc2ccc(OCC(F)(F)F)nc2)no1` the value was -2.34%.
For `CCC1COCCN1C(=O)NCc1nccn1Cc1ccccc1` (stereo unspecified) the value was -0.457%.
For `Cc1ccc(S(=O)(=O)N2CCN(C)c3ccncc32)cc1F` the value was 9.21%; for `O=S(=O)(NCc1ccc(S(=O)(=O)N2CCCC2)s1)c1cc(Cl)cc(Cl)c1`, -11.1%.
For `Cc1nn(C)c(N(C)C)c1CNCc1cccnc1`, the cytotoxicity at 10 µM came out at 6%.
As for `CC(C)n1ccc(-c2cc(C(=O)N3CCCC3)c3ccccn23)n1`, the cytotoxicity at 10 µM was -2.7%.
In the case of `Cc1noc(C)c1C(=O)N1CC[C@H]2C[C@@H](c3nccs3)O[C@@H]2C1`, the cytotoxicity at 10 µM was -1.62%.
Consider `Cc1nn(C)cc1-c1ccnc(N2CCN(c3cnccn3)CC2)n1`, for which the cytotoxicity at 10 µM was found to be 7.26%.
Regarding `COc1ccccc1N1CCN(Cc2nccc(OC)c2OC)CC1=O`, the cytotoxicity at 10 µM was -4%.
Take `Cc1cc(NCc2ccc(C#N)cc2)n2nc(C)cc2n1`: the cytotoxicity at 10 µM was -10.9%.
`Cc1nc(N(Cc2ccncc2)CC2CCCO2)c2ccsc2n1` (stereo unspecified): the cytotoxicity at 10 µM is -155%.
For `O=C(O)c1cc(-c2ccoc2)cc(S(=O)(=O)N2CCSCC2)c1` the value was 0.49%; for `CCN(C)c1nccc(N2CCN[C@H]3CS(=O)(=O)C[C@H]32)n1`, 7.85%.
For `Cc1nc(CN(C)CC2CCCN(CCc3ccc(Cl)cc3)C2)no1` (stereo unspecified) the value was 8.15%; for `CC(C)n1cc(CN(C)C[C@@H]2CCCN3CCCC[C@H]23)cn1`, 0.276%; for `CCS(=O)(=O)c1ncc(CN2CCOCC2)n1CCCc1ccccc1`, 7.57%.
As for `CCC(CO)N(Cc1ccsc1)Cc1ccc(-c2ccn[nH]2)s1` (stereo unspecified), the cytotoxicity at 10 µM is -1.37%.
For `COC(C)(C)C(=O)NCC1CCN(Cc2cc3ccccc3[nH]2)C1` (stereo unspecified), the cytotoxicity at 10 µM worked out at 5.85%.
Turning to `Cc1cc(N2CCC(n3cc(CCCO)nn3)CC2)ccn1`, the cytotoxicity at 10 µM worked out at 3.6%.
For `CC(C1CCN(Cc2cnn(C)c2C2CC2)CC1)N1CCCC1` (stereo unspecified) the value was 6.29%.
As for `CC(C)CNC(=O)CN(C)S(C)(=O)=O`, the cytotoxicity at 10 µM was 13.7%.
For `COc1ccc(-c2nccnc2C2CCN(C(C)=O)CC2)cc1` the value was -4.43%; for `CS(=O)(=O)N1CCC(C(=O)NC(Cc2ccsc2)c2ccccn2)CC1` (stereo unspecified), -2.91%; for `COc1ccccc1N1CCC(CNCc2ccc(C#N)cc2)C1` (stereo unspecified), -12.1%.
For the compound `O=C(CCc1nc2ccccc2[nH]1)N1CCCC(n2cccn2)C1` (stereo unspecified), the cytotoxicity at 10 µM is -15.9%.
`c1ccc(-c2cnc(CN3CCCC3Cn3cccn3)o2)cc1` (stereo unspecified): the cytotoxicity at 10 µM was -13.6%.
For `O=C1OCCC1N1CCN(C(=O)Cc2ccccc2Cl)CC1` (stereo unspecified) the value was -9.2%; for `CCc1nccn1C1CCCN(C(=O)c2ccc3nncn3c2)C1` (stereo unspecified), -12.7%.
Turning to `COc1cc(C(C)=O)ccc1OCC(=O)N(C)Cc1cnn(C)c1`, the cytotoxicity at 10 µM is -3.88%.
`COCCN1CCC(CNC(=O)C2(c3cc(C)cc(C)c3)CCC2)C1` (stereo unspecified): the cytotoxicity at 10 µM was -7.4%.
For `CC(C)c1nc(C2CCCN(C(=O)CCCn3cncn3)C2)no1` (stereo unspecified) the value was -3.29%.
For `CCc1c(C(=O)NCC(=O)OCC2CC2)cnn1-c1ccc(C)cc1` the value was -3.81%; for `O=C(NCCNc1ncccn1)C1CCN(CC(F)(F)F)CC1`, -5.6%.
For `COc1ccc(F)cc1C(C)NC(=O)Cn1ccc(=O)n(C)c1=O` (stereo unspecified) the value was -8.35%; for `CC(=O)N1CCN(Cc2ccncc2)CC2(CC(=O)N(C)C2)C1` (stereo unspecified), -1.83%.
For `O=C(NCc1ccccn1)[C@H]1COC[C@H]2CN(c3ncccn3)C[C@H]21`, the cytotoxicity at 10 µM was determined as 9.19%.
The same measure for `Cc1nc(CN2CCN(CC3CCOC3)Cc3cccnc32)cs1` (stereo unspecified): 11%.
The same measure for `COCCN1CCC2(CC1)CC1(CCN(S(C)(=O)=O)CC1)N(C)C2=O`: 0.964%; for `Cn1cnc(S(=O)(=O)N2C[C@H](OCC3CC3)[C@H]3OCCC[C@H]32)c1`: -149%.
